We go through 33 molecules from ChEMBL document CHEMBL1143720, “Vasorelaxant activity of diterpenes from Croton zambesicus and synthetic trachylobanes and their structure-activity relationships” (J Nat Prod, 2007).

Experiment [1] relates to Aorta. Nature of the experiment: Vasorelaxant activity against KCl-induced contraction in Wistar rat aorta. Type of experiment: functional, tissue-based. Put shortly:
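Endothelium-intact aortic rings in physiological solution at 37 °C, gassed with 95% O2/5% CO2 and equilibrated 60 min. Compound added cumulatively (10^-6 to 10^-4 M; 0.3–3 or 0.3–10 µg/mL by solubility) on the plateau of 100 mM KCl depolarizing contraction. Response taken as % of initial KCl contraction. IC50 from sigmoidal fit, 95% CI, 3–6 determinations.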

The test system of experiment [2] is HeLa. Nature of the experiment: Cytotoxicity against human HeLa cells by MTT method. In kind it is cell-based. Put shortly: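 HeLa human cervix carcinoma cells; viability by MTT colorimetric assay. Absorbance expressed as percent of control, with camptothecin as positive control. IC50 given as mean ± SEM.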
(Tetrazolium dyes change colour on reduction, which living cells bring about.)

Experiment [3] relates to Aorta. In words: Vasorelaxant activity against KCl-induced contraction in Wistar rat aorta at 10 ug/ml. Type of experiment: functional. Set-up: scale not given: the % may be the effect or the level left. The method in brief: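 Rat aortic rings at 37 °C, gassed with 95% O2/5% CO2 and equilibrated 60 min; first contraction with 100 mM KCl depolarizing solution. After washing, rings were preincubated 30 min with compound at 10 µg/mL (max 3 µg/mL if poorly soluble; DMSO ≤0.1% in bath) and KCl contraction repeated. Inhibition versus the control contraction after 40 min incubation; mean ± SEM of n.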

With `CC1(C)CCC[C@]2(C)[C@@H]1CC[C@@]13C(=O)C4[C@H](C[C@@H]21)[C@]4(C)[C@H]3O`, the concentration for half-maximal inhibition (IC50) – broadly, the concentration that gives 50% inhibition – in experiment [1] was 4.65 µM; in experiment [2] it was 138 µM. Moreover, the Activity in experiment [3] is listed as 17.9%.

Take `CC1(C)CCC[C@]2(C)[C@@H]1CC[C@@]13[C@H](O)C4[C@H](C[C@@H]21)[C@]4(C)[C@H]3O`: in experiment [2], the IC50 was above 150 µM. In experiment [3], this molecule yielded an Activity of 73.4%.

In experiment [2], `CC1(C)C(=O)CC[C@]2(C)[C@@H]1CC[C@@]13C(=O)C4[C@H](C[C@H]12)[C@]4(C)C3=O` gave an IC50 above 150 µM. The Activity in experiment [3] came out at 84.4%.

Consider `CC1(C)CCC[C@]2(C)[C@@H]1CC[C@@]13[C@H](O)C[C@](C)(CC[C@@H]21)[C@H]3O`, for which the 50% inhibitory concentration (IC50) in experiment [2] is above 150 µM. For the same molecule, in experiment [3], the Activity came to 52.2%.

As to `C=C1[C@H]2CC[C@@]34C(=O)C5[C@H](C[C@H]3[C@]2(C)CC[C@@H]1Br)[C@]5(C)C4=O`, in experiment [2], the IC50 is above 150 µM. The molecule further returned an Activity in experiment [3] of 65.5%.

In experiment [2], `C=C1[C@H]2CC[C@@]34C(=O)C5[C@H](C[C@H]3[C@]2(C)CC[C@@H]1O)[C@]5(C)C4=O` had an IC50 above 150 µM. This molecule gave an Activity in experiment [3] of 83.9%.

As to `C=C1C[C@]23CC[C@H]4C(C)(C)C(=O)CC[C@]4(C)[C@H]2C[C@@H]1CC3=O`, the IC50 in experiment [2] was above 150 µM. Moreover, the Activity in experiment [3] turned out to be 60.6%.

For `C[C@@]1(C(O)CO)CC[C@@H]2C(O)(C1)C(O)C[C@H]1[C@@]2(C)CC[C@H](O)[C@]1(C)CO` (some centres not stated), the IC50 in experiment [1] is above 80 µM.

On to `CC(C)(C)[Si](C)(C)O[C@@]12CC[C@@]3(C)[C@@H](CC[C@]45C(=O)C6[C@@H](C[C@@H]43)[C@@]6(C)C5=O)[C@]1(C)C2`, for which the IC50 in experiment [2] is above 150 µM.

For `C=C1CCC[C@]2(C)[C@@H]1CC[C@@]13C(=O)C4[C@H](C[C@H]12)[C@]4(C)C3=O`, the concentration for half-maximal inhibition (IC50) in experiment [1] amounted to 3.5 µM; in experiment [2] it was 128 µM. In addition, in experiment [3], the Activity came to 9.2%.

Regarding `CC1(C)CCC[C@]2(C)[C@H]3CC[C@]4(C)CC(=O)[C@]3(CC[C@@H]12)[C@H]4O`, the IC50 in experiment [2] was 153 µM. Further, the Activity in experiment [3] is 40.7%.

For the molecule `CC1(C)CCC[C@]2(C)[C@H]3C[C@@H]4C5C(=O)[C@]3(CC[C@@H]12)[C@H](I)[C@]54C`, the IC50 in experiment [2] was determined as 150 µM. For the same molecule, the Activity in experiment [3] was 37.4%.

`CC1(C)C(=O)CC[C@@]2(C)[C@H]1CC[C@]13C(=O)C4[C@@H](C[C@@H]12)[C@]4(C)C3=O` gave an IC50 in experiment [2] above 150 µM. Further, the Activity in experiment [3] is recorded as 91.4%.

`CO[C@]1(C)[C@@H](Br)CC[C@@]2(C)[C@@H]3C[C@H]4C5C(=O)[C@@]3(CC[C@@H]21)C(=O)[C@]54C`: the results for the IC50 in experiment [1] and in experiment [2] were 12.3 µM and above 150 µM, respectively. For the same molecule, in experiment [3], the Activity is 33%.

As for `CC1(C)C(=O)CC[C@]2(C)[C@H]3C[C@@H]4C5C(=O)[C@]3(CC[C@@H]12)[C@@H](O)[C@]54C`, in experiment [2], the half-inhibitory concentration (IC50) was above 150 µM. The molecule further returned an Activity in experiment [3] of 90%.

On to `C[C@@]12CCC(=O)[C@](C)(CBr)[C@H]1CC[C@@]13C(=O)C4[C@H](C[C@H]12)[C@]4(C)C3=O`, for which the IC50 in experiment [2] was above 150 µM. Moreover, in experiment [3], the Activity came to 71.8%.

For the molecule `C[C@@]12CC[C@H](O)[C@](C)(CO)[C@H]1CC[C@@]13CC4[C@H](C[C@H]12)[C@]4(C)C3`, the IC50 in experiment [1] is above 80 µM; in experiment [2], 64 µM.

In experiment [2], `CC1(C)C(=O)CC[C@]2(C)[C@@H]1CC[C@@]13C(=O)C4[C@H](C[C@@H]21)[C@]4(C)[C@H]3O` came in with a half-maximal inhibitory concentration (IC50) above 150 µM. In experiment [3], this molecule showed an Activity of 92.7%.

In turn, `CC1(C)[C@H](O)CC[C@]2(C)[C@@H]1CC[C@@]13C(=O)C4[C@H](C[C@@H]21)[C@]4(C)[C@H]3O` had an IC50 in experiment [2] above 150 µM. Further, in experiment [3], the Activity is recorded as 90.3%.

For the molecule `C=C1[C@H]2CC[C@@]34C(=O)C5[C@H](C[C@H]3[C@]2(C)CC[C@@H]1Cl)[C@]5(C)C4=O`, the IC50 in experiment [1] was 9.75 µM; in experiment [2] it was above 150 µM. This molecule also displayed an Activity in experiment [3] of 28.5%.

For the molecule `CC1(C)CCC[C@]2(C)[C@H]3C[C@@H]4C5C(=O)[C@]3(CC[C@@H]12)[C@@H](O)[C@]54C`, the IC50 in experiment [1] is 9.1 µM; in experiment [2], above 150 µM. Moreover, in experiment [3], the Activity is 22.1%.

As for `C[C@@]12CCC(=O)[C@](C)(CO)[C@H]1CC[C@@]13CC4[C@H](C[C@H]12)[C@]4(C)C3`, the values for the half-maximal inhibitory concentration (IC50) in experiment [1] and in experiment [2] were 6.3 µM and 40.4 µM, respectively. Moreover, in experiment [3], the Activity worked out at 17%.

Consider `CC1(C)CCC[C@]2(C)[C@@H]1CC[C@@]13C(=O)C4[C@H](C[C@H]12)[C@]4(C)C3=O`, for which the IC50 turned out to be 5.8 µM in experiment [1] and 118 µM in experiment [2]. Moreover, the Activity in experiment [3] is reported as 14.5%.

As for `CC1(C)C(=O)CC[C@]2(C)[C@H]3C[C@@H]4C5C(=O)[C@]3(CC[C@@H]12)[C@H](I)[C@]54C`, the IC50 in experiment [2] is above 150 µM. Besides, the Activity in experiment [3] amounted to 95.7%.

For `C[C@@H]1C(=O)[C@]23CC[C@H]4C(C)(C)C(=O)CC[C@]4(C)[C@H]2C[C@@H]1CC3=O`, the 50% inhibitory concentration (IC50) in experiment [2] was above 150 µM. This molecule also returned an Activity in experiment [3] of 87.9%.

In experiment [2], `CC1=CCC[C@]2(C)[C@@H]1CC[C@@]13C(=O)C4[C@H](C[C@H]12)[C@]4(C)C3=O` gave an IC50 of 125 µM.

As for `CC1(C)[C@H]2CC[C@@]34CC5[C@H](C[C@H]3[C@]2(C)CC[C@@H]1O)[C@]5(C)C4`, the IC50 in experiment [1] was above 80 µM; in experiment [2], 25.3 µM. The Activity in experiment [3] was determined as 67.3%.

Consider `C[C@]12CCC(=O)[C@@](C)(CO)[C@@H]1CC[C@]13C(=O)C4[C@@H](C[C@@H]12)[C@]4(C)C3=O`, for which the Activity in experiment [3] stood at 93.1%.

In the case of `CC1(C)C(=O)CC[C@@]2(C)[C@@H]3C[C@@H]4[C@@H]5C[C@@]3(CC[C@@H]12)C[C@@]45C`, the half-maximal inhibitory concentration (IC50) was above 80 µM in experiment [1] and 33.5 µM in experiment [2]. In experiment [3], the Activity was 65.6%.

Turning to `CC[C@@]1(O)C(=O)OCc2c1cc1n(c2=O)Cc2cc3ccccc3nc2-1` [CAMPTOTHECIN], the concentration for half-maximal inhibition (IC50) in experiment [2] turned out to be 0.5 µM.

`C=C[C@@]1(C)CC[C@H]2C(=CC[C@H]3C(C)(C)[C@@H](O)CC[C@]23C)C1` [ISOPIMARANE]: the half-inhibitory concentration (IC50) came to 46.2 µM in experiment [1] and 87.8 µM in experiment [2]. Further, in experiment [3], the Activity stood at 54.6%.

As to `C[C@@H]1C[C@@H](O)[C@H]2[C@@](C)(CO)CCC[C@]2(C)[C@@]1(O)CCc1ccoc1` [MARRUBENOL], half-maximal inhibition in experiment [1] (IC50) was put at 10 µM. In addition, the Activity in experiment [3] was determined as 7.9%.

For `C/C(=C\CO)CCC[C@H](C)CCC[C@H](C)CCCC(C)C` [TRANS-PHYTOL], the values for the 50% inhibitory concentration (IC50) in experiment [1] and in experiment [2] were above 80 µM and 46.6 µM, respectively. In addition, in experiment [3], the Activity is listed as 81.4%.
